# In ChEMBL document CHEMBL4033800, “Further Developments of the Phenyl-Pyrrolyl Pentane Series of Nonsteroidal Vitamin D Receptor Modulators as Anticancer Agents” (J Med Chem, 2018):
# pIC50: −log10 of the molar value. Activity calls are given as the source filed them. The rule behind the calls is not given here.
# Tests used:
# MCF7 [1] = experiment: Induction of cell cycle arrest in human MCF7 cells assessed as accumulation at G2/M phase at 1 uM after 24 hrs by propidium iodide-staining based flow cytometry (reference value: 12.41%); format: functional
# [2] = Half life in iv dosed Sprague-Dawley rat; format: ADME, organism-based; settings: in vivo
# [3] = Drug uptake in human MCF7 cells at 1 uM after 30 mins by HPLC analysis; format: ADME, cell-based; settings: mcf7, 0.5 h
# Summary of the method: (§1)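 MCF7 cells were given 1 µM compound in medium with 10% FBS for 10 or 30 min. Cells and medium were extracted separately with chloroform/methanol (3:1, v/v) and analysed by HPLC. Mean ± SEM, n = 3.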
# MCF7 [4] = experiment: Induction of cell cycle arrest in human MCF7 cells assessed as accumulation at S phase at 1 uM after 24 hrs by propidium iodide-staining based flow cytometry (reference value: 31.55%); format: functional
# MCF7 [5] = experiment: Induction of apoptosis in human MCF7 cells assessed as early apoptotic cells at 1 uM after 24 hrs by Annexin V-FITC/propidium iodide-staining based flow cytometry (reference value: 1.74%); format: functional
# MCF7 [6] = experiment: Induction of apoptosis in human MCF7 cells assessed as late apoptotic cells at 1 uM after 24 hrs by Annexin V-FITC/propidium iodide-staining based flow cytometry (reference value: 0.062%); format: functional
# [7] = Drug uptake in human MCF7 cells at 1 uM after 10 mins by HPLC analysis; format: ADME, cell-based; settings: mcf7, 10 min; summary of the method: as §1
# MCF7 [8] = experiment: Induction of apoptosis in human MCF7 cells assessed as viable cells at 1 uM after 24 hrs by Annexin V-FITC/propidium iodide-staining based flow cytometry (reference value: 98.2%); format: functional; settings: MCF7, 24 h, read-out: Activity
# MCF7 [9] = experiment: Induction of apoptosis in human MCF7 cells assessed as necrotic cells at 1 uM after 24 hrs by Annexin V-FITC/propidium iodide-staining based flow cytometry (reference value: 0.031%); format: functional
# Mus musculus [10] = experiment: Hypercalcemic effect in ICR mouse at 0.5 ug/kg, ip administered for 7 days measured on day 8 post-dose by MTB-based assay relative to control; format: ADME, organism-based; settings: in vivo, 0.0005 mg/kg, 168 h
# Summary of the method: (§2)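 Mice were dosed i.p. over a 7-day period and serum calcium was then measured. Each dose level was compared with a vehicle-treated control group (saline cited as the comparator). Data are mean ± SEM, n = 6 per group. Significance versus vehicle was reported at p < 0.05, 0.01 and 0.001.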
# Mus musculus [11] = experiment: Hypercalcemic effect in ICR mouse assessed as serum calcium levels at 5 ug/kg, ip administered for 7 days measured on day 8 post-dose by MTB-based assay (reference value: 7.05 mg/dl); format: ADME, organism-based; settings: in vivo, 0.005 mg/kg, 168 h; summary of the method: as §2
# MCF7 [12] = experiment: Induction of cell cycle arrest in human MCF7 cells assessed as accumulation at G0/G1 phase at 1 uM after 24 hrs by propidium iodide-staining based flow cytometry (reference value: 56.03%); format: functional
# [13] = Drug metabolism in human MCF7 cells at 1 uM after 24 hrs by HPLC analysis; format: ADME, cell-based; settings: read-out: Drug metabolism
# Summary of the method: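 MCF7 cells were incubated 24 h with 1 µM compound, alongside a medium-only incubation without cells. Mixtures were extracted with chloroform/methanol (3:1, v/v) and quantified by HPLC. Mean ± SEM, n = 3.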
# Mus musculus [14] = experiment: Toxicity in BALB/c nude mouse xenografted with human MCF7 cells assessed increase in serum calcium levels at 10 mg/kg, ip administered every other day relative to control; format: organism-based; settings: in vivo
# Summary of the method: (§3)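 MCF7 cells transplanted orthotopically into the breast of athymic nude mice. Dosing at 10 mg/kg i.p. in vehicle of polyoxyethylated castor oil/ethanol/saline 1:1:18, with vehicle and saline control groups. Body weight, tumor volume and serum calcium followed.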
# MCF7 [15] = experiment: Antiproliferative activity against human MCF7 cells after 48 hrs by MTT assay; format: functional, cell-based; settings: MCF7, 48 h
# Mus musculus [16] = experiment: Toxicity in BALB/c nude mouse xenografted with human MCF7 cells assessed as change in body weight at 10 mg/kg, ip administered every other day relative to control; format: organism-based; settings: in vivo; summary of the method: as §3
# L02 = experiment: Antiproliferative activity against human L02 cells after 48 hrs by MTT assay; format: cell-based; settings: L02, 48 h
# PC-3 = experiment: Antiproliferative activity against human PC3 cells after 48 hrs by MTT assay; format: functional, cell-based; settings: PC-3, 48 h
# HepG2 = experiment: Antiproliferative activity against human HepG2 cells after 48 hrs by MTT assay; format: functional, cell-based; settings: HepG2, 48 h
# Caco-2 = experiment: Antiproliferative activity against human Caco2 cells after 48 hrs by MTT assay; format: functional, cell-based; settings: Caco-2, 48 h
# Vitamin D3 receptor = target: T1, Vitamin D3 receptor (Homo sapiens, UniProt P11473); experiment: Displacement of fluormone VDR red from human full length VDR after 4 hrs by fluorescence polarization assay
# T1 sequence (P11473 whole entry): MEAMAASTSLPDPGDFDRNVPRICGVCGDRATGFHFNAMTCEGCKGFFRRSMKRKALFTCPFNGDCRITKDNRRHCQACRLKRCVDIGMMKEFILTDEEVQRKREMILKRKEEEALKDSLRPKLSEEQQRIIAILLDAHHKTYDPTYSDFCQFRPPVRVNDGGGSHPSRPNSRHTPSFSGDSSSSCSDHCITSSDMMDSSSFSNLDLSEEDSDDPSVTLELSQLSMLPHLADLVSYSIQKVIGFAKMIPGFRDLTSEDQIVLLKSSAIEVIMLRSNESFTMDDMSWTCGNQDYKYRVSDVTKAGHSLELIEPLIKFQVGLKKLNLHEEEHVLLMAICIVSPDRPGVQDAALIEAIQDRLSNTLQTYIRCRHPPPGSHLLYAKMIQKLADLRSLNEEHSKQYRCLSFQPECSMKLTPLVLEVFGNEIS
# Mus musculus [17] = experiment: Hypercalcemic effect in ICR mouse at 30 mg/kg/day, ip administered for 7 days measured on day 8 post-dose by MTB-based assay relative to control; format: ADME, organism-based; settings: in vivo, 168 h; summary of the method: as §2
# Mus musculus [18] = experiment: Hypercalcemic effect in ICR mouse at 0.5 to 5 mg/kg/day, ip administered for 7 days measured on day 8 post-dose by MTB-based assay relative to control; format: ADME, organism-based; settings: in vivo, 168 h; summary of the method: as §2
# MCF7 [19] = experiment: Induction of apoptosis in human MCF7 cells xenografted in BALB/c nude mouse at 10 mg/kg, ip administered every other day by TUNEL assay; format: functional, organism-based
# Summary of the method: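 Apoptosis in MCF7 orthotopic tumor sections from nude mice given 10 mg/kg i.p. was scored by TUNEL staining.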
# MCF7 [20] = experiment: Antitumor activity against human MCF7 cells xenografted in BALB/c nude mouse assessed as tumor growth inhibition at 10 mg/kg, ip administered every other day; format: functional, organism-based; summary of the method: as §3
# [21] = Half life in Sprague-Dawley rat at 20 mg/kg, po by HPLC analysis; format: ADME, organism-based; settings: in vivo
# Summary of the method: (§4)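 Male Sprague-Dawley rats (180−220 g), 4 per group, dosed at 5 mg/kg i.v., 20 mg/kg i.p. or 20 mg/kg p.o. Parameters given as mean ± SD (n = 4).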
# [22] = AUC in Sprague-Dawley rat at 5 mg/kg, iv measured up to 48 hrs post administration by HPLC analysis; format: ADME, organism-based; set-up: dose 5 mg/kg, time < 48 hr, route intravenous; settings: in vivo; summary of the method: as §4
# [23] = AUC in Sprague-Dawley rat at 20 mg/kg, ip measured up to 48 hrs post administration by HPLC analysis; format: ADME, organism-based; set-up: time < 48 hr, dose 20 mg/kg, route intraperitoneal; settings: in vivo; summary of the method: as §4
# [24] = Bioavailability in Sprague-Dawley rat at 20 mg/kg, ip measured up to 48 hrs after administration by HPLC analysis; format: ADME, organism-based; settings: in vivo; summary of the method: as §4
# [25] = MRT in Sprague-Dawley rat at 20 mg/kg, ip by HPLC analysis; format: ADME, organism-based; settings: in vivo; summary of the method: as §4
# [26] = Clearance in Sprague-Dawley rat at 5 mg/kg, iv measured up to 48 hrs post administration by HPLC analysis; format: ADME, organism-based; settings: in vivo; summary of the method: as §4
# [27] = Clearance in Sprague-Dawley rat at 20 mg/kg, po by HPLC analysis; format: ADME, organism-based; settings: in vivo; summary of the method: as §4
# [28] = Clearance in Sprague-Dawley rat at 20 mg/kg, ip by HPLC analysis; format: ADME, organism-based; settings: in vivo; summary of the method: as §4
# [29] = MRT in Sprague-Dawley rat at 5 mg/kg, iv by HPLC analysis; format: ADME, organism-based; settings: in vivo; summary of the method: as §4
# [30] = AUC in Sprague-Dawley rat at 20 mg/kg, po measured up to 48 hrs post administration by HPLC analysis; format: ADME, organism-based; set-up: time < 48 hr, dose 20 mg/kg, route oral; settings: in vivo; summary of the method: as §4
# [31] = Half life in Sprague-Dawley rat at 5 mg/kg, iv by HPLC analysis; format: ADME, organism-based; settings: in vivo; summary of the method: as §4
# [32] = MRT in Sprague-Dawley rat at 20 mg/kg, po by HPLC analysis; format: ADME, organism-based; settings: in vivo; summary of the method: as §4
# [33] = Half life in Sprague-Dawley rat at 20 mg/kg, ip by HPLC analysis; format: ADME, organism-based; settings: in vivo; summary of the method: as §4
# [34] = Oral bioavailability in Sprague-Dawley rat at 20 mg/kg measured up to 48 hrs after administration by HPLC analysis; format: ADME, organism-based; settings: in vivo; summary of the method: as §4
Compound,Activity (MCF7 [1]) [%],Drug uptake [3],Activity (MCF7 [4]) [%],Activity (MCF7 [5]) [%],Activity (MCF7 [6]) [%],Drug uptake [7],viability at 1 µM (MCF7 [8]) [%],Activity (MCF7 [9]) [%],Activity (MCF7 [12]) [%],pIC50 (MCF7 [15]),pIC50 (L02),pIC50 (PC-3),pIC50 (Caco-2),pIC50 (Vitamin D3 receptor),further results
C=C1/C(=C\C=C2/CCC[C@]3(C)[C@@H]([C@H](C)CCCC(C)(C)O)CC[C@@H]23)C[C@@H](O)C[C@@H]1O [CALCITRIOL],12.61,10.4%,23.9,6.59,3.44,6.5%,89.8,0.15,63.49,–,–,–,–,–,"half-life [2]: 4.27 h; Activity (Mus musculus [10]): Non-Toxic; Activity (Mus musculus [11]): 11.04 mg/dL; metabolised at 24 h, 1 µM [13]: 27%"
CCN(CC)CCNC(=O)c1ccc(C(CC)(CC)c2ccc(OCCC(O)(CC)CC)c(C)c2)n1CC,4.77,Active,26.31,7.74,2.81,Active,89.2,0.24,68.92,6.26,5.64,5.47,5.79,6.57,Activity (Mus musculus [14]): Non-Toxic; Activity (Mus musculus [16]): Non-Toxic; pIC50 (HepG2): 6.64; Activity (Mus musculus [17]): Toxic; Activity (Mus musculus [18]): Non-Toxic; Activity (MCF7 [19]): Active; TGI (MCF7 [20]): Active
CCn1c(C(=O)NC(C)CO)ccc1C(CC)(CC)c1ccc(OCC(O)C(C)(C)C)c(C)c1 (stereo not given),12.52,–,24.45,7.58,2.78,–,89.5,0.15,63.03,5.55,4.76,4.76,< 4.30,6.64,half-life [21]: 6.89 h; AUC at 48 h [22]: 13400 ng·h/mL; AUC at 48 h [23]: 24800 ng·h/mL; bioavailability [24]: 46.2%; MRT [25]: 8.15 h; clearance [26]: 6.83 mL/min; CL/F [27]: 25 mL/min; CL/F [28]: 13.5 mL/min; MRT [29]: 2.82 h; AUC at 48 h [30]: 13500 ng·h/mL; half-life [31]: 2.44 h; MRT [32]: 10.8 h; half-life [33]: 3.96 h; bioavailability [34]: 25.2%
